For eleven compounds, inhibition of growth results are on record in ChEMBL document CHEMBL3044991, “Synthesis and biological activity of 4-(4,6-disubstituted-pyrimidin-2-yloxy)phenoxy acetates” (2010).

Common to all, as to type: functional
What all share (conditions): read-out: GI

In assay [1] the test system is Digitaria sanguinalis. Briefly: Herbicidal activity against Digitaria sanguinalis (hairy crabgrass) assessed as root growth inhibition at 10 mg/L applied to germinated seeds measured after 65 hr at 28 degC. The method, boiled down: (§1)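 Compounds dissolved in DMF with Tween 20 and diluted in distilled water to an emulsion. Germinated seeds, usually 15 per plate, were placed on two filter papers wetted with test solution in a Petri dish. Plates were kept in the dark for 65 h at 28 (±1) ºC. Root lengths of 10 seeds per plate were measured and averaged. Blank was emulsion without compound; quizalofop-P-ethyl served as control.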

The test system of assay [2] is Digitaria sanguinalis. Briefly: Herbicidal activity against Digitaria sanguinalis (hairy crabgrass) assessed as root growth inhibition at 100 mg/L applied to germinated seeds measured after 65 hr at 28 degC. The gist of the method: as §1
Assay [3] concerns Brassica napus. Briefly: Herbicidal activity against Brassica napus (oilseed rape) assessed as root growth inhibition at 10 mg/L applied to germinated seeds measured after 65 hr at 28 degC. The method, boiled down: as §1
In assay [4] the test system is Digitaria sanguinalis. Briefly: Herbicidal activity against Digitaria sanguinalis (hairy crabgrass) assessed as root growth inhibition at 50 mg/L applied to germinated seeds measured after 65 hr at 28 degC. The gist of the method:
as §1

The test system of assay [5] is Brassica napus. Briefly: Herbicidal activity against Brassica napus (oilseed rape) assessed as root growth inhibition at 100 mg/L applied to germinated seeds measured after 65 hr at 28 degC. The gist of the method: as §1
Assay [6] has as its system Brassica napus. Briefly: Herbicidal activity against Brassica napus (oilseed rape) assessed as root growth inhibition at 50 mg/L applied to germinated seeds measured after 65 hr at 28 degC. The method, boiled down:
as §1

Turning to `COC(=O)COc1ccc(Oc2nc(OC)cc(OC)n2)cc1`, the inhibition of growth at 10 µg/mL in the assay on Digitaria sanguinalis [1] worked out at 42.8%; in the assay with Brassica napus [3] it was 22.9%. Besides, the inhibition of growth at 100 µg/mL was 100% in the assay on Digitaria sanguinalis [2] and 39.8% with Brassica napus [5]. The inhibition of growth at 50 µg/mL in the assay on Digitaria sanguinalis [4] came to 98.5%; in the assay with Brassica napus [6] it was 34.4%.

`CCOC(=O)COc1ccc(Oc2nc(OC)cc(OC)n2)cc1`: the inhibition of growth at 10 µg/mL with Digitaria sanguinalis [1] turned out to be 39.9%; in the assay with Brassica napus [3] it was 13.4%. The values for the inhibition of growth at 100 µg/mL in the assay with Digitaria sanguinalis [2] and with Brassica napus [5] were 100% and 41.1%, respectively. The inhibition of growth at 50 µg/mL in the assay with Digitaria sanguinalis [4] came out at 96.2%; in the assay with Brassica napus [6] it was 31%.

With `CCCOC(=O)COc1ccc(Oc2nc(OC)cc(OC)n2)cc1`, the inhibition of growth at 10 µg/mL with Digitaria sanguinalis [1] came out at 32.5%; in the assay with Brassica napus [3], 10.1%. Moreover, the values for the inhibition of growth at 100 µg/mL in the assay on Digitaria sanguinalis [2] and with Brassica napus [5] were 100% and 15.9%, respectively. Also, the inhibition of growth at 50 µg/mL with Digitaria sanguinalis [4] is 95.2%; with Brassica napus [6] it was 13.1%.

In the case of `COc1cc(OC)nc(Oc2ccc(OCC(=O)OC(C)C)cc2)n1`, the results for the inhibition of growth at 10 µg/mL in the assay on Digitaria sanguinalis [1] and with Brassica napus [3] were 32.7% and 14.6%, respectively. Moreover, the figures for the inhibition of growth at 100 µg/mL with Digitaria sanguinalis [2] and with Brassica napus [5] were 100% and 25.1%, respectively. The inhibition of growth at 50 µg/mL was 96.5% in the assay with Digitaria sanguinalis [4] and 21% in the assay with Brassica napus [6].

For the compound `CCCCOC(=O)COc1ccc(Oc2nc(OC)cc(OC)n2)cc1`, the inhibition of growth at 10 µg/mL in the assay with Digitaria sanguinalis [1] came to 41.8%; in the assay on Brassica napus [3], 9.5%. The values for the inhibition of growth at 100 µg/mL in the assay on Digitaria sanguinalis [2] and in the assay with Brassica napus [5] were 100% and 28.3%, respectively. Further, the inhibition of growth at 50 µg/mL stood at 96.9% with Digitaria sanguinalis [4] and 13.4% in the assay on Brassica napus [6].

In the case of `COC(=O)COc1ccc(Oc2nc(C)cc(C)n2)cc1`, the results for the inhibition of growth at 10 µg/mL with Digitaria sanguinalis [1] and in the assay on Brassica napus [3] were 44.7% and 11.9%, respectively. The inhibition of growth at 100 µg/mL amounted to 100% in the assay on Digitaria sanguinalis [2] and 44.7% with Brassica napus [5]. Further, the values for the inhibition of growth at 50 µg/mL in the assay with Digitaria sanguinalis [4] and in the assay on Brassica napus [6] were 97.3% and 26.7%, respectively.

For the compound `CCOC(=O)COc1ccc(Oc2nc(C)cc(C)n2)cc1`, the inhibition of growth at 10 µg/mL in the assay on Digitaria sanguinalis [1] was determined as 38.5%; in the assay with Brassica napus [3], 14.2%. For the same compound, the inhibition of growth at 100 µg/mL in the assay on Digitaria sanguinalis [2] was 100%; in the assay with Brassica napus [5], 58.4%. For the same compound, the inhibition of growth at 50 µg/mL amounted to 98.4% in the assay on Digitaria sanguinalis [4] and 32.7% with Brassica napus [6].

Regarding `CCCOC(=O)COc1ccc(Oc2nc(C)cc(C)n2)cc1`, the inhibition of growth at 10 µg/mL is 36.9% in the assay with Digitaria sanguinalis [1] and 12.1% in the assay with Brassica napus [3]. The values for the inhibition of growth at 100 µg/mL with Digitaria sanguinalis [2] and with Brassica napus [5] were 100% and 54.5%, respectively. For the same compound, the results for the inhibition of growth at 50 µg/mL in the assay with Digitaria sanguinalis [4] and in the assay on Brassica napus [6] were 97.5% and 33.9%, respectively.

For `Cc1cc(C)nc(Oc2ccc(OCC(=O)OC(C)C)cc2)n1`, the inhibition of growth at 10 µg/mL in the assay with Digitaria sanguinalis [1] is 35%; with Brassica napus [3], 9.2%. For the same compound, the figures for the inhibition of growth at 100 µg/mL in the assay with Digitaria sanguinalis [2] and in the assay on Brassica napus [5] were 100% and 26.4%, respectively. Moreover, the inhibition of growth at 50 µg/mL in the assay on Digitaria sanguinalis [4] is 95.1%; in the assay on Brassica napus [6], 14.3%.

On to `CCCCOC(=O)COc1ccc(Oc2nc(C)cc(C)n2)cc1`, for which the results for the inhibition of growth at 10 µg/mL in the assay on Digitaria sanguinalis [1] and in the assay on Brassica napus [3] were 42.6% and 21.5%, respectively. Also, the inhibition of growth at 100 µg/mL came out at 100% in the assay with Digitaria sanguinalis [2] and 50.2% with Brassica napus [5]. In addition, the inhibition of growth at 50 µg/mL was 97.6% in the assay with Digitaria sanguinalis [4] and 34.2% in the assay on Brassica napus [6].

As for `CCOC(=O)[C@@H](C)Oc1ccc(Oc2cnc3cc(Cl)ccc3n2)cc1` [QUIZALOFOP-P-ETHYL], the inhibition of growth at 10 µg/mL in the assay with Digitaria sanguinalis [1] stood at 63.5%; in the assay with Brassica napus [3], 33.8%. For the same compound, the inhibition of growth at 100 µg/mL amounted to 100% in the assay with Digitaria sanguinalis [2] and 51.2% in the assay with Brassica napus [5]. Also, the inhibition of growth at 50 µg/mL was 95.3% with Digitaria sanguinalis [4] and 39.2% in the assay on Brassica napus [6].
